Measured values from different studies.
Lines come from different studies, so protocols differ.
Oprk1: Kappa-type opioid receptor (Oprk1, Mus musculus, UniProt P33534)
SLC6A2: Sodium-dependent noradrenaline transporter (SLC6A2, Homo sapiens, UniProt P23975)
MPO: Myeloperoxidase (MPO, Homo sapiens, UniProt P05164)

SMILES	target	assay	conditions	inhibition
CC(C)[C@@H](CN1CCc2ccccc2C1)NC(=O)c1cccc(-c2ccc(F)cc2)c1	Oprk1	ligand displacement, radioligand	10 µM	63.9%
OC[C@@]12C[C@@H]1[C@@H](n1cnc3c(NCCCCCCc4ccccc4)nc(I)nc31)[C@H](O)[C@@H]2O	SLC6A2	ligand displacement, radioligand	10 µM	52%
CC(C)[C@@H](CN1CCc2ccccc2C1)NC(=O)c1cccc(-c2ccccc2)c1	Oprk1	ligand displacement, radioligand	10 µM	66%
Cc1cc(O)c(-c2ccc([C@@H](C)CN(C)C)cc2)c2c1[nH]c(=O)c1sccc12	Serine/threonine-protein kinase WNK4 (WNK4, Homo sapiens, UniProt Q96J92)	enzyme activity, inhibitor	0.1 µM	1.12%
N#CC[C@@]12C[C@@H]1[C@@H](n1cnc3c(Nc4ccccc4)nc(C#Cc4ccc(Cl)s4)nc31)[C@H](O)[C@@H]2O	SLC6A2	ligand displacement, radioligand	10 µM	37%
CC(C)[C@@H](CN1CCc2ccccc2C1)NC(=O)c1ccc([N+](=O)[O-])s1	Oprk1	ligand displacement, radioligand	10 µM	68.8%
COc1ccc(Cl)cc1-c1cc(=O)[nH]c(=S)n1CC(N)=O	MPO	enzyme activity, inhibitor, fluorescence	15 µM	98.2%
CC(C)[C@@H](CN1CCc2ccccc2C1)NC(=O)c1c(Cl)cncc1Cl	Oprk1	ligand displacement, radioligand	10 µM	70.9%
CCOC(=O)[C@@]12C[C@@H]1[C@@H](n1cnc3c(NCCO)nc(C#Cc4ccc(Cl)s4)nc31)[C@H](O)[C@@H]2O	SLC6A2	ligand displacement, radioligand	10 µM	15%
NC/C(=C\F)COc1cccc(Cn2c(=S)[nH]c(=O)c3[nH]cnc32)c1	MPO	enzyme activity, inhibitor, fluorescence	0.3704 µM	98.6%
N#CC[C@@]12C[C@@H]1[C@@H](n1cnc3c(Nc4ccccc4)nc(I)nc31)[C@H](O)[C@@H]2O	SLC6A2	ligand displacement, radioligand	10 µM	20%
CC(C)[C@@H](CN1CCc2ccccc2C1)NC(=O)c1cccc(-c2cccnc2)c1	Oprk1	ligand displacement, radioligand	10 µM	74.3%
CCOC(=O)C12CC1C(n1ccc3c(NCCCc4ccccc4)nc(C#Cc4ccc(Cl)s4)nc31)C(O)C2O (stereo not drawn)	SLC6A2	ligand displacement, radioligand	10 µM	50%
C#Cc1cc(-c2cc(Nc3nc(N[C@@H](C)c4ccc(F)cn4)ncc3Cl)n[nH]2)ccc1C=O	Interferon-induced, double-stranded RNA-activated protein kinase (EIF2AK2, Homo sapiens, UniProt P19525)	enzyme activity, inhibitor	0.2 µM	7.44%
CCOC(=O)[C@@]12C[C@@H]1[C@@H](n1cnc3c(NCCCCCCc4ccccc4)nc(C#Cc4ccc(Cl)s4)nc31)[C@H](O)[C@@H]2O	SLC6A2	ligand displacement, radioligand	10 µM	83%
CC(C)[C@H](CN1CCc2ccccc2C1)NC(=O)c1ccc(F)cc1	Oprk1	ligand displacement, radioligand	10 µM	88.7%
CC(C)OCCn1c(=S)[nH]c(=O)c2[nH]ccc21	MPO	enzyme activity, inhibitor, fluorescence	0.1852 µM	82.5%
Cc1cc(F)cc2c(CCC(=O)N[C@@H]3C(=O)NC[C@H]3O)c(-c3ccc(F)cc3)[nH]c12	Neuronal acetylcholine receptor; alpha3/beta4 (Homo sapiens, UniProt P30926+P32297)	cell-free assay	10 µM	-4%
